# High-throughput results as filed in PubChem.
# This is a sample that favours compounds with a hit; in the whole collection about 1.8% have one here.
# Scp1 inh: blocks human Scp-1 phosphatase activity. 340,000 compounds, 0.88% hits. AID 493091. inhibition, % at 20 µM. Q9GZU7. Recombinant Scp1, phosphopeptide, malachite green phosphate absorbance;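 active = inhibition above about 50% at 20 µM, limit read from the data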;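 note: plate controls were DMSO wells with enzyme for no effect and wells lacking enzyme for full effect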
#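 System: truncated SCP-1 phosphatase (76-261aa); medium: Tris acetate buffer pH 5.5 with MgCl2 and Tween-20; incubation: 45 min room-temperature reaction, 5 min colour, 30 min stabiliser; compound: single 20 µM dose, 1% DMSO; reagent: Phosphorylated 17-residue peptide substrate; read-out: % inhibition at 20 µM; technique: colorimetric free-phosphate detection, absorbance 630 nm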
# LMPTP inh: blocks human LMPTP phosphatase; P24666; recombinant LMPTP-A, OMFP fluorogenic substrate, fluorescence intensity; inhibition, % at 20 µM; 360,000 compounds, 0.22% hits;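 active = compounds that cut the enzyme signal by at least half of the control window in the single-dose screen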;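 note: plate controls were DMSO wells with enzyme plus substrate for no effect and substrate without enzyme for full effect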
#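 Test system – LMPTP-A enzyme · Amount – LMPTP-A at 0.625 nM final in the reaction · Buffer or medium – Bis-Tris pH 6.0, DTT, detergent · Reagent – OMFP 400 µM · Doses – single 20 µM dose · Schedule – reaction 50 min, room temperature, dark · Detection – fluorescence intensity of OMFP turnover product · Evaluation – percent inhibition versus substrate-only and uninhibited controls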
# SUMO1-SIM PPI: SUMO1-SIM interaction modulation. P63165. SUMO1 binding to a labelled peptide, TR-FRET, 1 h. inhibition, % at 20 µM. 360,000 compounds, 0.33% hits; in the data active = inhibition above about 37%
# Target sequence (P63165 whole entry, looked up): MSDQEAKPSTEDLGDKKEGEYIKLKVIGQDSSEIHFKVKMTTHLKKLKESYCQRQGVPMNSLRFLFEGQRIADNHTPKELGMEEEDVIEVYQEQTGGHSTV
# STEP inh: blocks human striatal-enriched tyrosine phosphatase; P54829; recombinant STEP, OMFP fluorogenic substrate, fluorescence; inhibition, % at 20 µM; 360,000 compounds, 0.25% hits; AID 588621;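 active = inhibition at 20 µM, scaled per plate between control wells, above about 37%, limit read from the data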;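 note: 0% = DMSO with enzyme and substrate and 100% = substrate only without enzyme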
# Target sequence (P54829 whole entry, looked up): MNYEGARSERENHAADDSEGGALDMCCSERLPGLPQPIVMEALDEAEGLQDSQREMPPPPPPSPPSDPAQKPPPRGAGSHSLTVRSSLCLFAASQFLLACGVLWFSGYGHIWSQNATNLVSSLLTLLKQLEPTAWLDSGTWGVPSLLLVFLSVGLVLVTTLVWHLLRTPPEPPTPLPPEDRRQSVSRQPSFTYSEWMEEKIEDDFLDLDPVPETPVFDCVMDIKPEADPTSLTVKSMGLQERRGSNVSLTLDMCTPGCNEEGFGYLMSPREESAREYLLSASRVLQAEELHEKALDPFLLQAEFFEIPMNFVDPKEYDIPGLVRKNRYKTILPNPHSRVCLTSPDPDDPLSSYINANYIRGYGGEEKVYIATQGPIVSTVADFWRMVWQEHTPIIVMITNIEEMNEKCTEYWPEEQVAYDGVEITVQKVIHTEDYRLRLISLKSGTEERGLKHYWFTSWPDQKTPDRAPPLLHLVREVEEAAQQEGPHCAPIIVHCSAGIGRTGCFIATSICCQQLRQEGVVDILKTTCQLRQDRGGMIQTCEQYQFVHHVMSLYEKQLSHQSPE
#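 medium = Bis-Tris buffer pH 6.0, 2.5 mM DTT, 0.005% Tween 20 | test system = STEP (striatal-enriched tyrosine phosphatase) enzyme, cell-free | measure = normalized % inhibition | compound dosing = 20 µM, 1% DMSO | also added = 25 µM OMFP | schedule = reaction 20 min, ambient temperature | measured by = fluorescence read at 480 nm ex / 540 nm em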
# DNMT1 block: blocks human DNA methyltransferase DNMT1; P26358; DNMT1 molecular beacon, Hinp1I cleavage, fluorescence; inhibition (reported as % activation of signal), % at 10 µM; 360,000 compounds, 0.83% hits; in the data active = inhibition above about 50%
# HKDC1 inh: HKDC1 (human) hexokinase inhibition; Q2TB90; recombinant HKDC1, G6PDH/diaphorase resazurin coupled fluorescence; inhibition, % at 20 µM; 340,000 compounds, 0.16% hits; AID 493160;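 active = inhibition above about 35% when tested at 20 µM, limit read from the data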;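 note: plate controls were DMSO wells with enzyme for no effect and DMSO wells lacking enzyme for full effect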
#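 Test system: Recombinant HKDC1 (HK5) hexokinase enzyme, produced in-house | Input: HKDC1 at 5 µg/mL | Buffer or medium: Tris pH 8.0 buffer with MgCl2, Tween-20, BSA, BME | Schedule: 90 min reaction incubation at room temperature, dark | Technique: Resazurin-to-resorufin fluorescence via G6PDH and diaphorase coupling, 525/613 nm | Controls: DMSO wells with and without enzyme mix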
# DNMT1 inh conf: DNMT1 inhibition confirmation, single concentration; AID 602385; DNMT1 molecular beacon HinP1I cleavage, fluorescence; inhibition, % at 10 µM; 2,300 compounds, 8% hits; shares compounds with DNMT1 block;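 active = average inhibition of at least 30% in the single-concentration confirmation test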
# DNMT1 interf: shows spectral interference in the DNMT1 beacon assay; DNMT1 molecular beacon spectral interference counterscreen, fluorescence 485/520; activation (fluorescence interference), % at 10 µM; shares compounds with DNMT1 block; 2,300 compounds, 1% hits; AID 602387;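 active = activation of at least 30% at 10 µM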;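 note: DNMT1 catalytic domain with a HinP1I cleavage step and a FAM/dabcyl DNA beacon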
# Active calls of the source: *; . = no result given.
SMILES,Scp1 inh,LMPTP inh,SUMO1-SIM PPI,STEP inh,DNMT1 block,HKDC1 inh,DNMT1 inh conf,DNMT1 interf
O=C(NNC1CC(=O)N(c2ccc(Br)cc2)C1=O)c1ccccn1 (stereo not drawn),-7,-3,0,-1,-2,5,.,.
O=C(N=C1SC2CS(=O)(=O)CC2N1c1ccc(OC(F)(F)F)cc1)C1CC1 (stereo not drawn),-1,-1,3,5,2,1,.,.
CC(=O)c1ccc(S(=O)(=O)Nc2ccc(C(=O)NCCCn3ccnc3)cc2)cc1,-3,4,8,-1,3,-5,.,.
O=C(c1ccc2[nH]c3c(c2c1)CCCC3)N1CCN(c2ccc(F)cc2)CC1,-2,2,1,2,59*,-5,1,6
CC(=O)c1ccc(OCc2cn(CC(=O)c3ccc(O)cc3)nn2)cc1,-8,0,6,2,37,21,.,.
COc1ccc(F)cc1S(=O)(=O)Nc1cc2c3c(c1)CC(=O)N3CCC2,7,0,2,0,-8,-5,.,.
Cc1cccn2c(=O)c3cc(C(=O)NCCC4=CCCCC4)n(C)c3nc12,22,2,3,2,59*,-6,0,-7
O=C(O)CCCCC1SCC2NC(=O)NC21 (stereo not drawn),-1,-2,-1,0,82*,-2,2,3
CCCCC(c1nnnn1CS(=O)(=O)c1ccc(C)cc1)N1CCN(C)CC1 (stereo not drawn),-6,-2,-1,5,2,-7,.,.
CC(=O)C(Cc1ccccc1)NC(=O)CN1c2cccc3cccc(c23)S1(=O)=O (stereo not drawn),-2,1,-12,-2,-13,9,.,.
COCCCn1c(=N)c(C(N)=S)cc2c(=O)n3cccc(C)c3nc21,-9,6,22,7,54*,-3,4,1
Cc1ccc2oc(-c3ccc(C)c(NC(=S)NC(=O)c4cccs4)c3)nc2c1,-2,0,2,2,51*,-4,0,-2
CCOC(=O)/C=c1/s/c(=C/c2ccc3cc(OC)ccc3c2)c(=O)n1CC(=O)NCC1CCCO1 (stereo not drawn),-7,2,-3,-7,54*,0,2,-2
COc1ccc(CCNC(=O)C2c3ccccc3C(=O)N2CCC(C)C)cc1OC (stereo not drawn),-7,-2,-2,-2,1,-4,.,.
c1ccc(-c2nccc(-c3ccc(-n4cnc5ccccc54)cc3)n2)cc1,0,9,-5,5,82*,17,1,-7
C=CCC1NS(=O)(=O)OCC1C(C)C (stereo not drawn),6,2,3,-2,50*,-3,1,1
COc1ccc(S(=O)(=O)N(C)C[C@H]2Oc3cc(Br)ccc3S(=O)(=O)N([C@H](C)CO)C[C@H]2C)cc1,.,-1,4,0,1,.,.,.
CCCNC(=O)Cn1c(=O)/c(=C/c2ccc(-c3cccc([N+](=O)[O-])c3)o2)s/c1=C\C(=O)C(C)(C)C,-8,2,1,-25,68*,-4,17,23
NC(=O)Cn1c(=O)n(Cc2ccco2)c(=O)c2c3c(sc21)CCCCC3,71*,8,12,16,83*,15,3,0
O=C(O)/C=C/c1cn(-c2ccccc2)nc1-c1cc2ccccc2oc1=O,-7,0,6,4,1,15,.,.
O=C(NCC1CCCO1)C(=O)NCC(c1ccco1)N1CCN(c2ccccc2F)CC1 (stereo not drawn),-10,0,2,1,-5,-3,.,.
COc1ccc(SCCCn2c(=O)c3c(ncn3C)n(C)c2=O)cc1,-4,0,1,1,1,-4,.,.
N#C/C(=C/c1ccc(-c2ccc([N+](=O)[O-])cc2)o1)C(=O)Nc1nc(-c2cccs2)cs1,5,11,-25,3,87*,6,1,-3
O=C(NCCc1ccccc1)c1ccc(-c2ccc(F)cc2)o1,26,1,-4,-2,7,3,.,.
O=C(Nc1ccc(O)c2c(=O)cc(-c3cccc(Cl)c3)oc12)c1ccccc1Cl,-8,1,0,5,54*,-1,2,-2
SMILES,Scp1 inh,LMPTP inh,SUMO1-SIM PPI,STEP inh,DNMT1 block,HKDC1 inh,DNMT1 inh conf,DNMT1 interf
CCC(=O)Nc1ccc(S(=O)(=O)NC[C@H]2O[C@@H](n3cc(C)c(=O)[nH]c3=O)C[C@@H]2O)cc1,.,-2,1,0,2,.,.,.
O=C(COC(=O)c1cccc([N+](=O)[O-])c1)Nc1ccc(Cl)cn1,-7,-2,-31,-1,6,-2,.,.
O=C(O)CCN1C(=O)/C(=C\c2ccc(OCc3ccccc3)c(OCc3ccccc3)c2)SC1=S,16,14,24,7,98*,-3,22,1
CCOc1ccc(NC(=O)CCC(=O)NNC(=O)c2cccc([N+](=O)[O-])c2)cc1,-4,-3,-26,-2,4,-2,.,.
N#Cc1c(-c2cccc(Br)c2)cc(-c2ccco2)[nH]c1=O,-6,25,29,2,87*,6,10,14
S=C(NCc1ccco1)NCc1ccco1,4,9,5,13,50,-11,1,-1
O=C(c1coc(=O)c(Br)c1)N1CCCc2ccccc21,19,10,9,6,58*,7,2,3
Cc1csc(NC(=O)COCC(=O)O)c1-c1nc2ccccc2s1,33,1,10,8,6,-8,.,.
Cc1nc2ccccc2n1CC(=O)NN,-8,0,21,0,74*,-16,1,4
O=C(O)C1=CCC=CC1C(=O)O (stereo not drawn),.,12,69*,20,99*,.,17,4
O=C(CSc1ccccc1)Nc1ccc(N2CCOCC2)c(F)c1,1,1,6,2,0,4,.,.
Cc1ccc(-c2nnc(Nc3cccc(O)c3)c3ccccc23)cc1S(=O)(=O)NCCO,-2,1,-5,-1,90*,0,7,4
CCOc1ccc(NC(=O)CCS(=O)(=O)c2ccc(Br)cc2)cc1,46,1,48*,9,84*,2,9,6
O=C(N/N=C/c1ccc([N+](=O)[O-])cc1)c1cc(-c2ccc3c(c2)OCO3)n[nH]1,-8,4,14,1,50*,1,0,-6
CC(=O)c1c(C)[nH]c(C(=O)OCC(=O)Nc2ccc(Cl)cc2[N+](=O)[O-])c1C,-7,0,-24,10,-1,11,.,.
